Measurements reported in ChEMBL document CHEMBL3045526, “Tailoring the structure of aminobisphosphonates to target plant P5C reductase” (J Agric Food Chem, 2008).
Activity calls are given as the source filed them. The calls are words filed in the database; no cut-off is given here.

Columns and labels:
[1] = tested on: Arabidopsis thaliana; test: Growth inhibition of Arabidopsis thaliana suspension cultured cells assessed as reduction in dry weight increase measured 8 days after compound incubation; format: functional
Method in brief: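 Same A. thaliana Columbia suspension cultures, inoculated at 3.2–3.5 mg mL-1 dry weight. Filter-sterilized compounds (pH 6.0 with KOH) added at increasing concentrations once density reached 4.0 mg mL-1. After 8 days, when controls reached early stationary phase, cells were vacuum-filtered and oven-dried (90 °C, 48 h). Dry weight increase given as % of control; 50% growth-reduction concentration derived.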

[2] = molecular target: T1, Pyrroline-5-carboxylate reductase (Arabidopsis thaliana, UniProt P54904); test: Inhibition of Arabidopsis thaliana P5C assessed as reduction in NADH oxidation incubated at 35 degC up to 10 min
T1 sequence (P54904 whole entry): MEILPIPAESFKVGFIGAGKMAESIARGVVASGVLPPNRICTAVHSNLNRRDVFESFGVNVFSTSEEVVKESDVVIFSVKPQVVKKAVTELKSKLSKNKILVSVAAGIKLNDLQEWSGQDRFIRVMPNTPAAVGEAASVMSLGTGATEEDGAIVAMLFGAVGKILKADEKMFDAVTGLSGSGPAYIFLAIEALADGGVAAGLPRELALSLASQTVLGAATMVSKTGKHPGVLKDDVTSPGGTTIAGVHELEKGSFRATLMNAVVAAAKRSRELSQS
Method in brief: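 P5C reductase partially purified from stationary-phase A. thaliana cultured cells. Forward reaction run in 100 mM Tris-HCl pH 8.0, 0.1 mM MgCl2, 2 mM DL-P5C, 0.25 mM NADH, with 0.15–0.20 nkat enzyme. A340 followed at 35 °C for up to 10 min against P5C-free blanks. Inhibitor final 5 µM–5 mM (pH 7.5–8.0), triplicate. IC50 by linear regression of % activity vs log concentration.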

[3] = tested on: Arabidopsis thaliana; test: Growth inhibition of Arabidopsis thaliana suspension cultured cells assessed as reduction in dry weight increase at 0.2 mM measured 8 days after compound incubation in presence of exogenously supplied 2 mM proline; format: functional
Method in brief: (§1)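 A. thaliana Columbia suspension cells (MS medium, 0.3% sucrose, 2,4-D and BAP 0.5 mg L-1 each; 24 °C, 100 rpm, dim light). Flasks inoculated at 3.2–3.5 mg mL-1 dry weight. Inhibitor (pH 6.0) plus filter-sterilized amino acids added together at 4.0 mg mL-1. Dry weight increase after 8 days (oven, 90 °C, 48 h) given as % of untreated control. Four replicates.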

[4] = tested on: Arabidopsis thaliana; test: Growth inhibition of Arabidopsis thaliana suspension cultured cells assessed as reduction in dry weight increase at 0.2 mM measured 8 days after compound incubation in presence of exogenously supplied 10 mM glutamine and 2 mM proline; format: functional; method in brief: as §1
[5] = tested on: Arabidopsis thaliana; test: Growth inhibition of Arabidopsis thaliana suspension cultured cells assessed as reduction in dry weight increase at 0.2 mM measured 8 days after compound incubation in presence of exogenously supplied 10 mM glutamine; format: functional; method in brief: as §1

Row | Structure (SMILES) | growth inhibition (GI) [1] | IC50 [2] | other results
1 | O=P(O)(O)C(Nc1cccc(Cl)c1Cl)P(=O)(O)O [2,3-DICHLOROPHENYLAMINOMETHYLENEBISPHOSPHONIC ACID] | Active |  | 
2 | O=P(O)(O)C(Nc1c(Cl)cccc1Cl)P(=O)(O)O [2,6-DICHLOROPHENYLAMINOMETHYLENEBISPHOSPHONIC ACID] | Active |  | 
3 | Cc1cc(C)cc(NC(P(=O)(O)O)P(=O)(O)O)c1 [3,5-DIMETHYLPHENYLAMINOMETHYLENEBISPHOSPHONIC ACID] |  | 1.07 mM | 
4 | O=P(O)(O)C(Nc1cc(Cl)cc(Cl)c1)P(=O)(O)O [(3,5-DICHLOROPHENYLAMINO)METHYLENEDIPHOSPHONIC ACID] |  |  | GI50 ([1]; 192 h): 0.24 mM; growth inhibition (GI) [3]: Active; growth inhibition (GI) [4]: inactive; growth inhibition (GI) [5]: Active
5 | O=P(O)(O)C(N1CCCCCCC1)P(=O)(O)O [N-(HEPTAMETHYLENEIMINO)METHYLENEBISPHOSPHONIC ACID] |  | 533 mM | 
6 | O=P(O)(O)C(N1CCCCCC1)P(=O)(O)O [N-(HEXAMETHYLENEIMINO)METHYLENEBISPHOSPHONIC ACID] |  | 74.4 mM | 
